Results as given in ChEMBL document CHEMBL1799960, “Diadenosine 5',5''-(boranated)polyphosphonate analogues as selective nucleotide pyrophosphatase/phosphodiesterase inhibitors” (J Med Chem, 2010).
pEC50, pIC50, pKi: −log10 of the molar value. Activity calls are given as the source filed them. The calls are words filed in the database; no cut-off is given here.

Legend:
[1] = molecular target: T1, Ectonucleoside triphosphate diphosphohydrolase 8 (Homo sapiens) (UniProt Q5MY95); assay: Inhibition of human NTPDase8 expressed in COS7 cells assessed as amount of inorganic phosphate released using ATP as the substrate at 100 uM after 15 mins by malachite green reagent method; assay type: cell-based; settings: COS-7
T1 sequence (whole entry): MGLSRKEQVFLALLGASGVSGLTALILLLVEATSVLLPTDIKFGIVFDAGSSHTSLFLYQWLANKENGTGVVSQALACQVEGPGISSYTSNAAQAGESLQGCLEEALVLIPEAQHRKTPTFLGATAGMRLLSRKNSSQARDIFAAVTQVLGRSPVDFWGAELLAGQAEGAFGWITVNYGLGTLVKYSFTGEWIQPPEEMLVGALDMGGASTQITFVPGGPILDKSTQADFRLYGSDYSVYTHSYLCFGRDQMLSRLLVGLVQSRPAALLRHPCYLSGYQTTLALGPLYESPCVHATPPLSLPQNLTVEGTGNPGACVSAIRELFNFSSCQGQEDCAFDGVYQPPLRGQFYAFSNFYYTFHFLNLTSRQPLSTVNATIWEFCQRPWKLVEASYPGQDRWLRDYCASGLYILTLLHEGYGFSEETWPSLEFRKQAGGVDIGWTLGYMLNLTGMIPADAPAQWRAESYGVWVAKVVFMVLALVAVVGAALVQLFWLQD
Method in brief: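 Protein extracts of transfected COS-7 cells (ecto-5'-nucleotidase: 100 μM AMP substrate; NTPDases: 100 μM ATP) were preincubated 3 min at 37 °C in Tris-Ringer pH 7.3 with inhibitor at 100 μM final. After 15 min, malachite green stop; Pi read at 630 nm. Activity given as % of substrate-only control. Mean ± SD of three experiments in triplicate.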

[2] = molecular target: T2, Ectonucleotide pyrophosphatase/phosphodiesterase family member 1 (Homo sapiens) (UniProt P22413); assay: Inhibition of human NPP1 expressed in COS7 cells assessed as production of p-nitrophenol using pnp-TMP as the substrate at 100 uM after 15 mins […]; assay type: cell-based; settings: COS-7
T2 sequence (whole entry): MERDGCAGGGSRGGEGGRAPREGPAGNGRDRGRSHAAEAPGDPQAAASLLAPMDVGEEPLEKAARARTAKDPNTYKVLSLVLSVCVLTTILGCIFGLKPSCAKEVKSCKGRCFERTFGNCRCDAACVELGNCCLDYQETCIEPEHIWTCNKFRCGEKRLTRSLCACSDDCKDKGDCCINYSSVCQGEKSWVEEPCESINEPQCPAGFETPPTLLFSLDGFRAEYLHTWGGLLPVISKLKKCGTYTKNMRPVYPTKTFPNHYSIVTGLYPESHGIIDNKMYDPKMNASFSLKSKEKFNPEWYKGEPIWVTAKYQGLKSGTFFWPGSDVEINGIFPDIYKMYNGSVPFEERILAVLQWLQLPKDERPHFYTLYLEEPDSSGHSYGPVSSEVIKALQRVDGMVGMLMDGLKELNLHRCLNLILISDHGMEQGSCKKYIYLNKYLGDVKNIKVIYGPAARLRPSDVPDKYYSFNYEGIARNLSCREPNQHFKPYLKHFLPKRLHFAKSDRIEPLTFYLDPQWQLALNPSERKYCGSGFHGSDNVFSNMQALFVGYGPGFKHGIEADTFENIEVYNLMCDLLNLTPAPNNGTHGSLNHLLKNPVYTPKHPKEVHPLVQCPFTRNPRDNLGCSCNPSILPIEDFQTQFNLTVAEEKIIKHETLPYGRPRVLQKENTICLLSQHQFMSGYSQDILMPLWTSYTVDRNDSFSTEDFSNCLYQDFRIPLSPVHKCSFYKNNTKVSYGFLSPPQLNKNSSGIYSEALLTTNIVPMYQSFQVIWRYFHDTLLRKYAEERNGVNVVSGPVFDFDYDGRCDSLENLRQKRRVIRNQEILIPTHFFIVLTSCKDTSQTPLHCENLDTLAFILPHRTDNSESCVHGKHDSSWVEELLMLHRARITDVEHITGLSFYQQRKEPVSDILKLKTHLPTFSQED
Method in brief: (§1)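 Human NPP1, NPP2 (membrane lysate or conditioned medium for the secreted form) or NPP3 from transfected COS-7 cells, preincubated 3 min at 37 °C in 50 mM Tris pH 8.5 buffer with CaCl2, NaCl and KCl. Substrate and inhibitor both at 100 μM final. pnp-TMP: p-nitrophenol read at 405 nm at 15 min. ATP or Ap5A: stopped at 30 min with perchloric acid, then HPLC. Results as % residual activity versus control; three to six experiments in triplicate.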

Autotaxin (Homo sapiens) = Autotaxin (Homo sapiens) (UniProt Q13822); assay: Inhibition of human secreted NPP2 expressed in COS7 cells assessed as production of p-nitrophenol using pnp-TMP as the substrate at 100 uM after 15 mins by malachite green reagent method; assay type: cell-based; settings: COS-7; method in brief: as §1
[3] = molecular target: T2, Ectonucleotide pyrophosphatase/phosphodiesterase family member 1 (Homo sapiens); assay: Inhibition of human NPP1 expressed in COS7 cells assessed as production of p-nitrophenol using Ap5A as the substrate at 100 uM after 30 mins […]; assay type: cell-based; settings: COS-7
[4] = molecular target: T3, Ectonucleotide pyrophosphatase/phosphodiesterase family member 1 (Homo sapiens, UniProt P22413); assay: Inhibition of human NPP1 expressed in COS7 cells assessed as production of p-nitrophenol using pnp-TMP as the substrate after 15 mins […]; assay type: cell-based, COS-7
T3 sequence (P22413 whole entry): T2 sequence (whole entry)
Method in brief: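 Human NPP1 COS-7 extract in Tris pH 8.5 buffer at 37 °C with pnp-TMP; p-nitrophenol read at 405 nm after 15 min. […] Values from Dixon and Cornish-Bowden plots of three independent experiments in triplicate.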

[5] = molecular target: T2, Ectonucleotide pyrophosphatase/phosphodiesterase family member 1 (Homo sapiens); assay: Inhibition of human NPP1 in human Saos2 cells assessed as production of p-nitrophenol using pnp-TMP as the substrate […]; assay type: cell-based; settings: SAOS-2
[6] = molecular target: P2Y purinoceptor 2 (Homo sapiens) (UniProt P41231); assay: Agonist activity at GFP tagged-human P2Y2 receptor expressed in human 1321N1 cells assessed as elevation in calcium level at 25 uM after 30 mins by fluorescence spectrophotometric analysis; assay type: functional, cell-based
P2Y purinoceptor 11 = molecular target: T4, P2Y purinoceptor 11 (Homo sapiens, UniProt Q96G91); assay: Agonist activity at GFP tagged-human P2Y11 receptor expressed in human 1321N1 cells assessed as elevation in calcium level after 30 mins by fluorescence spectrophotometric analysis; assay type: functional, cell-based
T4 sequence (Q96G91 whole entry): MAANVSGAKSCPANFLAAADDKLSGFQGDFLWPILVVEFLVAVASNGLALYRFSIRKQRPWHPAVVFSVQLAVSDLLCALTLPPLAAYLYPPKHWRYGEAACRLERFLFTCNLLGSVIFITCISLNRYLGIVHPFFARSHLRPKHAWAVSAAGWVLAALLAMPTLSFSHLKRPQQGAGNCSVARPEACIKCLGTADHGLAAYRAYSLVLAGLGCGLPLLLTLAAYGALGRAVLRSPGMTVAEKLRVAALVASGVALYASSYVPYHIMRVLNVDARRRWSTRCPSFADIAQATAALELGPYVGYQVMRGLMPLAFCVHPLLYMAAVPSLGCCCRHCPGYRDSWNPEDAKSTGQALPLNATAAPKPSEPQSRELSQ

Chain of P2Y purinoceptor 2 (Homo sapiens) (P41231 whole entry): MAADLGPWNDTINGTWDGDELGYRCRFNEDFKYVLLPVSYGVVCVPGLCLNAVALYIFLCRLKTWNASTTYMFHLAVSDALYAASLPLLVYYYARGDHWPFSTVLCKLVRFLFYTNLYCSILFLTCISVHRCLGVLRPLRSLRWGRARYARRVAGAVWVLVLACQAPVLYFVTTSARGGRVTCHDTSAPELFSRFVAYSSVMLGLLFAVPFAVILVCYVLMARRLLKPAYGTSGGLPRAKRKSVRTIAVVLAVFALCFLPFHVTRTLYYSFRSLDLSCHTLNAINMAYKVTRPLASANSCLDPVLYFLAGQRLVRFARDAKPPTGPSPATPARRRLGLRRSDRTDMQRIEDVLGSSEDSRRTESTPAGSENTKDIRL

BP(=O)(OP(=O)(O)CP(=O)(O)OC[C@H]1O[C@@H](n2cnc3c(N)ncnc32)C[C@@H]1O)OP(=O)(O)CP(=O)(O)OC[C@H]1O[C@@H](n2cnc3c(N)ncnc32)C[C@@H]1O
inhibition [1]: inactive
inhibition [2]: > 90%
inhibition (Autotaxin (Homo sapiens)): 60%
inhibition [3]: 60%
pIC50 [4]: 4.89
pKi [4]: 5.05
inhibition [5]: 90%
Activity [6]: inactive

Nc1ncnc2c1ncn2[C@@H]1O[C@H](COP(=O)(O)CP(=O)(O)OP(=O)(O)CP(=O)(O)OC[C@H]2O[C@@H](n3cnc4c(N)ncnc43)[C@H](O)[C@@H]2O)[C@@H](O)[C@H]1O
inhibition [1]: inactive
inhibition [2]: > 90%
inhibition (Autotaxin (Homo sapiens)): 60%
inhibition [3]: 20%
pIC50 [4]: 4.48
pKi [4]: 4.89
inhibition [5]: 80%
Activity [6]: inactive
pEC50 (P2Y purinoceptor 11): ≤ 4.40

BP(=O)(OP(=O)(O)CP(=O)(O)OC[C@H]1O[C@@H](n2cnc3c(N)ncnc32)[C@H](O)[C@@H]1O)OP(=O)(O)CP(=O)(O)OC[C@H]1O[C@@H](n2cnc3c(N)ncnc32)[C@H](O)[C@@H]1O
inhibition [1]: inactive
inhibition [2]: > 90%
inhibition (Autotaxin (Homo sapiens)): 60%
inhibition [3]: 60%
pIC50 [4]: 4.20
pKi [4]: 4.70
inhibition [5]: 90%
Activity [6]: inactive
pEC50 (P2Y purinoceptor 11): 4.89

Nc1ncnc2c1ncn2[C@H]1C[C@H](O)[C@@H](COP(=O)(O)CP(=O)(O)OP(=O)(O)CP(=O)(O)OC[C@H]2O[C@@H](n3cnc4c(N)ncnc43)C[C@@H]2O)O1
inhibition [1]: inactive
inhibition [2]: > 90%
inhibition (Autotaxin (Homo sapiens)): 60%
inhibition [3]: 60%
pIC50 [4]: 4.30
pKi [4]: 4.29
inhibition [5]: 80%
Activity [6]: inactive
